Assay results pooled from the literature.
Each line is one published result; the experiments were not run side by side.
Read-out: cell growth or viability

| SMILES | cell line | method | time | IC50 [nM] |
| --- | --- | --- | --- | --- |
| CN(C)CCCN1c2ccccc2Sc2ccc(Cl)cc21 | human Hepatocyte |  |  | 26000 |
| CC(=O)O[C@H]1C(=O)[C@@]2(C)[C@H]([C@H](OC(=O)c3ccccc3)[C@]3(O)C[C@H](OC(=O)[C@H](O)[C@@H](NC(=O)c4ccccc4)c4ccccc4)C(C)=C1C3(C)C)[C@]1(OC(C)=O)CO[C@@H]1C[C@@H]2O | BXPC-3 | fluorescence | 72 h | 4 |
| COc1cc([C@@H]2c3cc4c(cc3[C@@H](O[C@@H]3O[C@@H]5CO[C@@H](C)O[C@H]5[C@H](O)[C@H]3O)[C@H]3COC(=O)[C@H]23)OCO4)cc(OC)c1O | DLD-1 | fluorescence | 48 h | 1300 |
| Cc1nc(NC(=O)N2CCC[C@H]2C(N)=O)sc1-c1ccnc(C(C)(C)C(F)(F)F)c1 | SW48 | ATP luminescence | 96 h | 154 |
| C[C@H](NC(=O)c1cccc2ccccc12)C(=O)Nc1ccccc1Oc1ccccc1 | SK-N-FI |  |  | 3000 |
| CCN1CCN(c2ccc(Nc3cc(N(C)C(=O)Nc4c(Cl)c(OC)cc(OC)c4Cl)ncn3)cc2)CC1 | MFE-296 | ATP luminescence | 96 h | 52.5 |
| CC(C)C[C@H](NC(=O)[C@H](Cc1ccccc1)NC(=O)c1cnccn1)B(O)O | BEN | ATP luminescence |  | 68 |
| CN(C)C/C=C/C(=O)Nc1cc2c(Nc3ccc(F)c(Cl)c3)ncnc2cc1O[C@H]1CCOC1 | SW620/AD300 | MTT | 72 h | 4300 |
| CCC[C@H](Nc1nc(-c2ccc(NC(=O)NCC)c(OC)c2)ncc1C)c1cccnc1 | BXPC-3 | fluorescence | 72 h | 37.1 |
| COc1cc(Nc2nccc(-c3cnn4nc(OC)ccc34)n2)cc(C(F)(F)F)c1 | NCI-H838 | ATP luminescence |  | 470 |
| Cc1ccc2[nH]c(=O)c3cc(C(=O)NCCCN(C)Cc4ccccc4)sc3c2c1 | BXPC-3 | MTT | 24 h | 10100 |
| C[C@H]1[C@H](C)CC[C@]2(C(=O)O)CC[C@]3(C)C(=CC[C@@H]4[C@@]5(C)CC[C@H](O)C(C)(C)[C@@H]5CC[C@]43C)[C@H]12 | DLD-1 |  | 48 h | 13000 |
| Cc1nc(Nc2ncc(C(=O)Nc3c(C)cccc3Cl)s2)cc(N2CCN(CCO)CC2)n1 | BXPC-3 | MTT |  | 46 |
| Cc1nc(-c2cn3c(n2)-c2ccc(-c4cnn(C(C)(C)C(N)=O)c4)cc2OCC3)n(C(C)C)n1 | SW48 | ATP luminescence | 96 h | 21.5 |
